PMC6136361 (Journal of Enzyme Inhibition and Medicinal Chemistry, 2018)
“And” between values parts separate entries of the source, which are not always exact repeats. Identical values can stand only once. Like-named read-outs stand apart in the source and are kept apart here.

Tests used:
HepG-2 cells [1] = experiment: Cytotoxicity, Sulforhodamine-B; type: cell-based, human; settings: for IC50: Homo sapiens
HCT-116 cells = experiment: Cytotoxicity, Sulforhodamine-B; type: cell-based; settings: Homo sapiens
Outline: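 SRB viability: cells seeded at 5 × 10^4–10^5/well and left to attach 24 h. Test compound (DMSO, diluted in saline) at 0.001–100 µM for 48 h, four wells per concentration; vehicle-only controls. Fixed cold 50% TCA 1 h at 4 °C, stained 0.4% SRB in 1% acetic acid 30 min, dye solubilised in 10 mM tris base pH 10.5, OD 564 nm. Survival fraction = OD treated/OD control; IC50 from survival-concentration plot; repeated three times.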

caspase-3 = experiment: ELISA immunoassay of active caspase-3 level in HepG-2 cells; type: cell-based, human; settings: HepG-2, at IC50, 24 h
Bax = experiment: ELISA immunoassay of Bax level in HepG-2 cells; type: cell-based, human; settings: for Bax level, fold increase compared to the control: HepG-2, at IC50, 24 h
HepG-2 cells [2] = experiment: FITC-annexin V / PI staining for apoptosis; type: cell-based, human; settings: HepG-2, at IC50, 24 h; for late apoptotic cells percentage (Q2): control 0.34%
caspase-7 = experiment: ELISA immunoassay of active caspase-7 level in HepG-2 cells; type: cell-based, human; settings: HepG-2, at IC50, 24 h
β-tubulin = β-tubulin (Homo sapiens, UniProt P07437); experiment: β-tubulin polymerization inhibition assay; type: cell-based; settings: for %β-TUB polymerization inhibition: at their IC50 values on HepG-2 cells; for β-tubulin polymerization inhibition: at their IC50 values, HepG-2 cells
Chain of β-tubulin (P07437 whole entry): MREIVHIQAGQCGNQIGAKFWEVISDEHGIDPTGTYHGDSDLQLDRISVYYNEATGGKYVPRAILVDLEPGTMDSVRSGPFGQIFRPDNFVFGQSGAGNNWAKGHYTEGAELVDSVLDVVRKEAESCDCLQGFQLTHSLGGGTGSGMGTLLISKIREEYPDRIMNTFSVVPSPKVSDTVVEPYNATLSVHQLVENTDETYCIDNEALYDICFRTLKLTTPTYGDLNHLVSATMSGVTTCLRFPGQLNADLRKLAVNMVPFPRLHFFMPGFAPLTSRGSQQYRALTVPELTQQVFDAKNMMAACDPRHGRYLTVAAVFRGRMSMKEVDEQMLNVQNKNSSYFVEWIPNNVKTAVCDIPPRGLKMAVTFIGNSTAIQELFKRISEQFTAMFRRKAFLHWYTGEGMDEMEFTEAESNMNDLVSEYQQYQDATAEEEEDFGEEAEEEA
Chain of β-tubulin (P68363 whole entry partner): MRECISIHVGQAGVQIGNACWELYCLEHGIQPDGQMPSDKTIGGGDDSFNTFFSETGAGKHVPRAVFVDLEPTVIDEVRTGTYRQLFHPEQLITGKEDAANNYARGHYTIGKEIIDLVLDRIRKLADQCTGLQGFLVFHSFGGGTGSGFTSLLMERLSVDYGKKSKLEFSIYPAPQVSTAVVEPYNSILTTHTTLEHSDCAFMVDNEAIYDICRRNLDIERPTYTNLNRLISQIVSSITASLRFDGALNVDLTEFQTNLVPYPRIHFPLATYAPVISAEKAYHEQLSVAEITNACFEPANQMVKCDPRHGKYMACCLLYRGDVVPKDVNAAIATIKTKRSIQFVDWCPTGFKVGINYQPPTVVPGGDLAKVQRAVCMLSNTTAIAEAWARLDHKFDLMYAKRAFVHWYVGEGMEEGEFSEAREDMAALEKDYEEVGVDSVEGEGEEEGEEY

VEGFR-2 = VEGFR-2 (Homo sapiens, UniProt P35968); experiment: biochemical; type: biochemical
Chain of VEGFR-2 (P35968 20-1356): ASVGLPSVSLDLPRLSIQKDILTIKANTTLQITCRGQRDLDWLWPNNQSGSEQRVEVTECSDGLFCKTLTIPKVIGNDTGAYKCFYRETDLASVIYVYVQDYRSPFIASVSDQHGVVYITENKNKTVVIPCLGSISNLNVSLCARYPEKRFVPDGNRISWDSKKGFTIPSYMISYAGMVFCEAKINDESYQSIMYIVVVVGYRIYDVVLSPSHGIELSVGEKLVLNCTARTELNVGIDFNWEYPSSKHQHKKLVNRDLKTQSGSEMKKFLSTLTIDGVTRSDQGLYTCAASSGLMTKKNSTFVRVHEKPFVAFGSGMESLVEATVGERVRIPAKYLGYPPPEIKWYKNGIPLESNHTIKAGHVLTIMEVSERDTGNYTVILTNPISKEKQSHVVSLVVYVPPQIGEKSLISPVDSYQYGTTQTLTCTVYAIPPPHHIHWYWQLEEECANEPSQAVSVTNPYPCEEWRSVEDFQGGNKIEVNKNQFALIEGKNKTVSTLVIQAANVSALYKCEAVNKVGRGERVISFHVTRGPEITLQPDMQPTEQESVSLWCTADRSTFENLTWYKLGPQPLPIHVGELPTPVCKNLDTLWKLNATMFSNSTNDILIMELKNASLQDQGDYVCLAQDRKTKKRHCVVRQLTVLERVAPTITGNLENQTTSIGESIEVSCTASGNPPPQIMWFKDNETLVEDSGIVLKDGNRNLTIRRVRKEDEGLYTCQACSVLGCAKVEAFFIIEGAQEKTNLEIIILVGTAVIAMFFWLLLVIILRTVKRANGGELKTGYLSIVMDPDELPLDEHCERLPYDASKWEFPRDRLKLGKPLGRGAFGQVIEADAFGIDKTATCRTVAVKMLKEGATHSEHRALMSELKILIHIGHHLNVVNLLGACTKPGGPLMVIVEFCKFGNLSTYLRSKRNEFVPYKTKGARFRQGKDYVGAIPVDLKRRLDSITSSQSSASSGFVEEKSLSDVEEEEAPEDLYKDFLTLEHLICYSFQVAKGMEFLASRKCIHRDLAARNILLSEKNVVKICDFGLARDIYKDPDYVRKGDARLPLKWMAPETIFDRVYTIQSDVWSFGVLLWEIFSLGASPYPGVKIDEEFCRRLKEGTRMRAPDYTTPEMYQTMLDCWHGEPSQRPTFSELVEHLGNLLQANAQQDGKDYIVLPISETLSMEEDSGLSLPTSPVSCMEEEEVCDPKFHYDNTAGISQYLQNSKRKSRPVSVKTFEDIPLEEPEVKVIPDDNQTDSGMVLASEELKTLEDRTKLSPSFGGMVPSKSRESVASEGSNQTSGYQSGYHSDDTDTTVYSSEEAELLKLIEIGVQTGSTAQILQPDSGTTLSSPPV

Bcl-2 = experiment: ELISA immunoassay of Bcl-2 level in HepG-2 cells; type: cell-based, human; settings: HepG-2, at IC50, 24 h
HepG-2 cells [3] = experiment: DNA-flow cytometry cell cycle analysis; type: cell-based, human; settings: HepG-2, at IC50, 24 h; for apoptotic sub-G1 cell population: control 0.10%
Outline: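 HepG-2 cells exposed to test compound for 24 h, with an untreated control. Cells washed twice in ice-cold PBS, pelleted, fixed in ice-cold 70% ethanol, treated with 0.1 mg/mL RNase and stained with propidium iodide. DNA content measured by flow cytometry to give cell-cycle phase distribution. Fold change versus control; mean ± SEM, n = 4, one-way ANOVA with Tukey test.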

p53 = experiment: ELISA immunoassay of p53 level in HepG-2 cells; type: cell-based, human; settings: HepG-2, at IC50, 24 h
[4] = HepG2, 48 h, read-out: IC50 HepG-2
[5] = HCT-116, 48 h, read-out: IC50 HCT-116
[6] = HepG2, read-out: Experimental cytotoxicity pIC50 (converted)

IC50 (VEGFR-2) [nM] | SMILES | IC50 (HepG-2 cells [1]; [4]) [µM] | IC50 (HCT-116 cells; [5]) [µM] | IC50 (HepG-2 cells [1]; HepG2, read-out: HepG-2 IC50) [µM] | IC50 (HepG-2 cells [1]; [6]) [µM] | other results
 | COc1ccc(NC(=O)c2c(Nc3ccccc3)sc(C#N)c2NC(=O)CNc2ccccc2)cc1 [Compound 4, 5-Cyano-N-(4-methoxyphenyl)-2-phenylamino-4-(2-phenylamino-acetamido)thiophene-3-carboxamide] | 74.3 ± 5.98 | 64.1 ± 7.51 |  |  | 
 | COc1ccc(NC(=O)c2c(Nc3ccccc3)sc(C#N)c2NC(=O)CNc2ccc(Cl)cc2)cc1 [Compound 5, 4-[2-(4-Chlorophenyl)aminoacetamido]-5-cyano-N-(4-methoxyphenyl)-2-phenylaminothiophene-3-carboxamide] | 1.92 ± 0.12 | 7.83 ± 0.61 | 1.92 |  | caspase-3 level, fold increase compared to the control (caspase-3): about 11.2 fold; Bax/Bcl-2 ratio, fold elevation compared to the control (Bax; HepG-2, at IC50): 30 fold; Bax level, fold increase compared to the control (Bax): 6.6 fold; early apoptosis fold increase vs control (HepG-2 cells [2]): 8 fold; late apoptosis fold increase vs control (HepG-2 cells [2]): 23 fold; late apoptotic cells percentage (Q2) (HepG-2 cells [2]): 7.85%; early apoptotic cells percentage (Q4) (HepG-2 cells [2]; control 0.72%): 5.47%; fold higher cytotoxicity than Sorafenib (HepG-2 cells [1]; HepG-2 cells): 2.31 fold and 2.3 fold; caspase-7 level, fold increase compared to the control (caspase-7): ~6.9 fold; %β-TUB polymerization inhibition (β-tubulin): 72.61 ± 0.14%; β-tubulin polymerization inhibition (β-tubulin): 72% and 73%; fold more potent than Sorafenib against VEGFR-2 (VEGFR-2): 4 fold; Bcl-2 level, fold decrease compared to the control (Bcl-2): 2.2 fold; G2/M arrest, fold increase compared to the control (HepG-2 cells [3]): about 2 fold; apoptotic sub-G1 cell population (HepG-2 cells [3]): 8.23%; p53 protein level, fold increase compared with the control (p53): about 3.4 fold
930 ± 190 | COc1ccc(NC(=O)c2c(Nc3ccccc3)sc(C#N)c2NC(=O)CNc2ccc(Br)cc2)cc1 [Compound 6, 4-[2-(4-Bromophenyl)amino-acetamido]-5-cyano-N-(4-methoxyphenyl)-2-phenylaminothiophene-3-carboxamide] | 3.51 ± 0.22 | 3.13 ± 0.21 | 3.51 | 3.5 | 
 | COc1ccc(NC(=O)c2c(Nc3ccccc3)sc(C#N)c2NC(=O)CNc2ccc(C)cc2)cc1 [Compound 7, 5-Cyano-N-(4-methoxyphenyl)-2-phenylamino-4-[2-(4-methylphenyl)amino-acetamido]thiophene-3-carboxamide] | 24.3 ± 1.96 | 18.4 ± 1.23 |  | 24 | 
 | COc1ccc(NC(=O)c2c(Nc3ccccc3)sc(C#N)c2NC(=O)CNc2ccc(O)cc2)cc1 [Compound 8, 5-Cyano-N-(4-methoxyphenyl)-4-[2-(4-hydroxyphenyl)amino-acetamido]-2-phenylaminothiophene-3-carboxamide] | 10.4 ± 1.08 | 16.2 ± 1.52 |  | 10.4 | 
 | COc1ccc(NCC(=O)Nc2c(C#N)sc(Nc3ccccc3)c2C(=O)Nc2ccc(OC)cc2)cc1 [Compound 9, 5-Cyano-N-(4-methoxyphenyl)-4-[2-(4-methoxyphenyl)amino-acetamido]-2-phenylaminothiophene-3-carboxamide] | 14.3 ± 1.23 | 21.4 ± 1.92 |  | 14 | 
3920 ± 160 | COc1ccc(NC(=O)c2c(Nc3ccccc3)sc(C#N)c2NC(=O)CNc2ccc([N+](=O)[O-])cc2)cc1 [Compound 10, 5-Cyano-N-(4-methoxyphenyl)-4-[2-(4-nitrophenyl)aminoacetamido]-2-phenylaminothiophene-3-carboxamide] | 9.71 ± 0.86 | 5.12 ± 0.42 | 9.71 | 9.7 | 
 | COc1ccc(NC(=O)c2c(Nc3ccccc3)sc(C#N)c2NC(=O)CNc2ccccc2Cl)cc1 [Compound 11, 5-Cyano-N-(4-methoxyphenyl)-4-[2-(2-chlorophenyl)aminoacetamido]-2-phenylaminothiophene-3-carboxamide] | 31.3 ± 3.61 | 52.2 ± 5.54 |  |  | 
 | COc1ccc(NC(=O)c2c(Nc3ccccc3)sc(C#N)c2NC(=O)CNc2ccccc2[N+](=O)[O-])cc1 [Compound 12, 5-Cyano-N-(4-methoxyphenyl)-4-[2-(2-nitrophenyl)amino-acetamido]-2-phenylaminothiophene-3-carboxamide] | 43.3 ± 4.23 | 60.1 ± 7.41 |  |  | 
 | COc1ccc(NC(=O)c2c(Nc3ccccc3)sc(C#N)c2NC(=O)CNc2ccc(OC)c(OC)c2)cc1 [Compound 13, 5-Cyano-N-(4-methoxyphenyl)-4-[2-(3,4-dimethoxyphenyl)amino-acetamido]-2-phenylaminothiophene-3-carboxamide] | 15.2 ± 1.62 | 10.3 ± 1.31 |  | 15.2 | 
 | COc1ccc(NC(=O)c2c(Nc3ccccc3)sc(C(=O)NN=Cc3ccccc3)c2NC(C)=O)cc1 [Compound 16, 4-Acetamido-5-(2-benzylidenehydrazinocarbonyl)-N-(4-methoxyphenyl)-2-phenylaminothiophene-3-carboxamide] | 21.4 ± 2.91 | 19.2 ± 1.46 |  | 21 | 
5910 ± 230 | COc1ccc(NC(=O)c2c(Nc3ccccc3)sc(C(=O)NN=Cc3ccc(Cl)cc3)c2NC(C)=O)cc1 [Compound 17, 4-Acetamido-5-[2-(4-chlorobenzylidene)hydrazinocarbonyl]-N-(4-methoxyphenyl)-2-phenylaminothiophene-3-carboxamide] | 9.5 ± 0.86 | 9.24 ± 1.02 | 9.5 | 9.5 | 
 | COc1ccc(NC(=O)c2c(Nc3ccccc3)sc(C(=O)NN=Cc3ccc(Br)cc3)c2NC(C)=O)cc1 [Compound 18, 4-Acetamido-5-[2-(4-bromobenzylidene)hydrazinocarbonyl]-N-(4-methoxyphenyl)-2-phenylaminothiophene-3-carboxamide] | 10.1 ± 1.12 | 7.41 ± 0.62 |  | 10.4 | 
 | COc1ccc(NC(=O)c2c(Nc3ccccc3)sc(C(=O)NN=Cc3ccc(C)cc3)c2NC(C)=O)cc1 [Compound 19, 4-Acetamido-5-[2-(4-methylbenzylidene)hydrazinocarbonyl]-N-(4-methoxyphenyl)-2-phenylaminothiophene-3-carboxamide] | 12.2 ± 1.31 | 21.4 ± 1.82 |  | 12.2 | 
1710 ± 210 | COc1ccc(C=NNC(=O)c2sc(Nc3ccccc3)c(C(=O)Nc3ccc(OC)cc3)c2NC(C)=O)cc1 [Compound 20, 4-Acetamido-5-[2-(4-methoxybenzylidene)hydrazinocarbonyl] -N-(4-methoxyphenyl)-2-(phenylamino)thiophene-3-carboxamide] | 4.96 ± 0.45 | 3.12 ± 0.31 | 4.96 | 8.7 | 
1290 ± 130 | COc1ccc(NC(=O)c2c(Nc3ccccc3)sc(C(=O)NN=Cc3ccc(OC)c(O)c3)c2NC(C)=O)cc1 [Compound 21, 4-Acetamido-5-[2-(3-hydroxy-4-methoxybenzylidene) hydrazinocarbonyl]-N-(4-methoxyphenyl)-2-phenylaminothiophene-3-carboxamide] | 2.61 ± 0.12 | 4.32 ± 0.11 | 2.61 |  | caspase-3 level, fold increase compared to the control (caspase-3): 9.2 fold; Bax level, fold increase compared to the control (Bax): 11.8 fold; early apoptosis fold increase vs control (HepG-2 cells [2]): 6 fold; late apoptosis fold increase vs control (HepG-2 cells [2]): 21 fold; late apoptotic cells percentage (Q2) (HepG-2 cells [2]): 7.2%; caspase-7 level, fold increase compared to the control (caspase-7): 5.9 fold; %β-TUB polymerization inhibition (β-tubulin): 85.95 ± 0.21%; β-tubulin polymerization inhibition (β-tubulin): 86%; Bcl-2 level, fold decrease compared to the control (Bcl-2): 2.5 fold; G2/M arrest, fold increase compared to the control (HepG-2 cells [3]): ~1.9 fold; apoptotic sub-G1 cell population (HepG-2 cells [3]): 6.07%; p53 protein level, fold increase compared with the control (p53): ~1.7 fold
5210 ± 320 | COc1ccc(NC(=O)c2c(Nc3ccccc3)sc(C(=O)NN=Cc3cc(OC)c(OC)c(OC)c3)c2NC(C)=O)cc1 [Compound 23, 4-Acetamido-N-(p-methoxyphenyl)-2-phenylamino-5-[2-(3,4,5-trimethoxybenzylidene)hydrazinocarbonyl]thiophene-3-carboxamide] | 10.82 ± 0.065 | 6.46 ± 0.49 | 10.8 | 5.1 | 
 | CNC(=O)c1cc(Oc2ccc(NC(=O)Nc3ccc(Cl)c(C(F)(F)F)c3)cc2)ccn1 [Sorafenib, reference compound] |  |  | 4.43 |  | IC50 (HCT-116 cells; HCT-116, read-out: IC50 against HCT-116 cells): 3.22 µM
